The values that follow come from ChEMBL document CHEMBL3124865, “Sulfur rich 2-mercaptobenzothiazole and 1,2,3-triazole conjugates as novel antitubercular agents” (2014).

The MBC is the smallest concentration meeting the test's criterion for killing. A high value points to less potent killing. As a reminder, the MIC is the least concentration at which growth counts as inhibited. High values mean weaker potency, low ones greater potency.

Values after ≈ are worked out from the molar mass of the structure shown.

The test system of the first assay is Mycobacterium tuberculosis. The assay is described as follows: Bactericidal activity against Mycobacterium tuberculosis H37Rv after 20 days. As to conditions: 480 h. The format is functional. The procedure, abridged: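 After the microdilution MIC run, 0.02 mL of H37Rv suspension from wells at MIC and higher concentrations was plated on 7H10 agar (7H11 also named). Viable counts were taken after 20 days at 37 °C. MBC is the lowest concentration that cut viable counts by at least 99% versus compound-free wells.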
With `Clc1cccc(-n2cc(CSc3nc4ccccc4s3)nn2)c1`, the MBC is more than 64 µg/mL. In the case of `O=[N+]([O-])c1ccc(-n2cc(CSc3nc4ccccc4s3)nn2)cc1`, the MBC was 32 µg/mL (≈ 86.6 µM). On the same count and under the same terms, with `O=[N+]([O-])c1cccc(-n2cc(CSc3nc4ccccc4s3)nn2)c1` the figure was 64 µg/mL (≈ 173 µM); with `CC1(C)O[C@H]2OC(Cn3cc(CSc4nc5ccccc5s4)nn3)[C@@H]3OC(C)(C)O[C@@H]3[C@@H]2O1` (stereo partly drawn), 32 µg/mL (≈ 65.2 µM).

The next assay has as its system Mycobacterium tuberculosis. The assay is described as follows: Antimycobacterial activity against Mycobacterium tuberculosis H37Rv after 2 to 3 weeks by broth microdilution assay. The class given is functional.
Settings: not given
The procedure, abridged: (§1)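 M. tuberculosis H37Rv in broth microdilution. Compounds were first screened at one fixed concentration in triplicate, and actives went on to MIC determination. Plates were incubated 2–3 weeks at 37 °C in a CO₂ incubator. MIC was read visually as the absence of growth turbidity.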
In general terms: Broth dilution looks for growth in wells or tubes with falling amounts of substance.
For the compound `O=C(CSc1nc2ccccc2s1)N1CCOCC1`, the MIC is less than 128 µg/mL. `O=C(CSc1nc2ccccc2s1)N1CCCCC1` yielded an MIC of less than 128 µg/mL. In turn, `O=C(C(=O)N1CCCC1)c1c[nH]c2ccccc12` yielded an MIC of less than 128 µg/mL. In turn, `Clc1ccccc1-n1cc(CSc2nc3ccccc3s2)nn1` displayed an MIC of 16 µg/mL (≈ 44.6 µM). `Clc1cccc(-n2cc(CSc3nc4ccccc4s3)nn2)c1` came in with an MIC of 8 µg/mL (≈ 22.3 µM). The compound `Clc1ccc(-n2cc(CSc3nc4ccccc4s3)nn2)cc1` gave an MIC of less than 128 µg/mL.

`Fc1ccc(-n2cc(CSc3nc4ccccc4s3)nn2)cc1`: the MIC was less than 128 µg/mL. `Brc1ccc(-n2cc(CSc3nc4ccccc4s3)nn2)cc1` had an MIC of 16 µg/mL (≈ 39.7 µM). In turn, `O=[N+]([O-])c1ccc(-n2cc(CSc3nc4ccccc4s3)nn2)cc1` showed a minimal inhibitory concentration (MIC) of 8 µg/mL (≈ 21.7 µM). The same measure, in the same setting: with `O=[N+]([O-])c1cccc(-n2cc(CSc3nc4ccccc4s3)nn2)c1` the figure was 8 µg/mL (≈ 21.7 µM); with `Cc1ccccc1-n1cc(CSc2nc3ccccc3s2)nn1`, less than 128 µg/mL; with `CCOc1ccc(-n2cc(CSc3nc4ccccc4s3)nn2)cc1`, less than 128 µg/mL.

On to `c1ccc(-n2cc(CSc3nc4ccccc4s3)nn2)cc1`, for which the MIC is less than 128 µg/mL. On to `c1cncc(-n2cc(CSc3nc4ccccc4s3)nn2)c1`, for which the MIC was 16 µg/mL (≈ 49.2 µM).

The compound `CC1(C)O[C@H]2OC(Cn3cc(CSc4nc5ccccc5s4)nn3)[C@@H]3OC(C)(C)O[C@@H]3[C@@H]2O1` (stereo partly drawn) came in with an MIC of 8 µg/mL (≈ 16.3 µM). For `CC1(C)OCC(Cn2cc(CSc3nc4ccccc4s3)nn2)O1` (stereo not drawn), the MIC was less than 128 µg/mL.

`CN1CCN(C(=O)C(=O)c2c[nH]c3ccccc23)CC1` registered an MIC of less than 128 µg/mL. As for `O=C(C(=O)N1CCSCC1)c1c[nH]c2ccccc12`, the MIC was less than 128 µg/mL. Consider `O=C(NN1CCOCC1)C(=O)c1c[nH]c2ccccc12`, for which the MIC is less than 128 µg/mL. The compound `O=C(NNC(=O)c1ccncc1)C(=O)c1c[nH]c2ccccc12` had an MIC of 64 µg/mL (≈ 208 µM). `O=C(CSc1nc2ccccc2s1)N1CCCC1` returned an MIC of less than 128 µg/mL.

As for `CN1CCN(C(=O)CSc2nc3ccccc3s2)CC1`, the MIC was less than 128 µg/mL.

`O=C(CSc1nc2ccccc2s1)N1CCSCC1`: the MIC is 64 µg/mL (≈ 206 µM). Consider `O=C(CSc1nc2ccccc2s1)NN1CCOCC1`, for which the MIC is less than 128 µg/mL. `O=C(CSc1nc2ccccc2s1)Nc1ccc(F)cc1` yielded an MIC of 64 µg/mL (≈ 201 µM).

`O=C(CSc1nc2ccccc2s1)Nc1ccc(Br)cc1` displayed a minimum inhibitory concentration (MIC) of less than 128 µg/mL. Still for that read-out and setting: then `O=C(CSc1nc2ccccc2s1)Nc1ccccn1`, with 64 µg/mL (≈ 212 µM); and `O=C(CSc1nc2ccccc2s1)NCc1ccc(F)cc1`, with less than 128 µg/mL.

Regarding `O=C(CSc1nc2ccccc2s1)NNC(=O)c1ccncc1`, the MIC was less than 128 µg/mL. The compound `O=C(C(=O)N1CCOCC1)c1c[nH]c2ccccc12` came in with an MIC of less than 128 µg/mL. The compound `O=C(C(=O)N1CCCCC1)c1c[nH]c2ccccc12` registered an MIC of less than 128 µg/mL.

`NNC(=O)c1ccncc1` [ISONIAZID]: it took 0.125 µg/mL (≈ 0.911 µM) to inhibit growth (MIC). In the case of `CO[C@H]1/C=C/O[C@@]2(C)Oc3c(C)c(O)c4c(O)c(c(/C=N/N5CCN(C)CC5)c(O)c4c3C2=O)NC(=O)/C(C)=C\C=C\[C@H](C)[C@H](O)[C@@H](C)[C@@H](O)[C@@H](C)[C@H](OC(C)=O)[C@@H]1C` [RIFAMPIN], the lowest concentration to inhibit growth (MIC) was 0.06 µg/mL (≈ 0.0729 µM).

The next assay has as its system Mycobacterium tuberculosis. Kind of assay: Antimycobacterial activity against Mycobacterium tuberculosis. The class given is functional.
Settings: not given
The procedure, abridged:
as §1
`CC1COC2(CCN(c3nc(=O)c4cc(C(F)(F)F)cc([N+](=O)[O-])c4s3)CC2)O1` (stereo not drawn) returned an MIC of 0.001 µg/mL (≈ 0.00232 µM).
